Assay results from ChEMBL document CHEMBL1124990, “Propenyl carboxamide derivatives as antagonists of platelet activating factor” (J Med Chem, 1990).

Key:
Type in all cases: functional
Cavia porcellus [1] = test: In vivo inhibition of the platelet activating factor-induced bronchoconstriction after 2 hr at dose 50 mg/kg administered perorally in guinea pig; conditions: route oral
Summary of the method: (§1)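 Oral dosing of 50 mg/kg, either 2 h or 6 h before iv PAF challenge (1 μg/kg), in urethane-anesthetized male Hartley guinea pigs (400–600 g). Animals were propranolol-pretreated, paralysed with succinylcholine and ventilated. Tracheal pressure change averaged over four vehicle and four drug-treated animals and reported as % inhibition.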

Cavia porcellus [2] = test: Dose that caused significant inhibition of the platelet activating factor-induced bronchoconstriction in guinea pig after intravenous administration; conditions: read-out: ID50 (the source's name)
Summary of the method: (§2)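 Male Hartley guinea pigs (400–600 g), urethane-anesthetized (2 g/kg ip), jugular cannula; propranolol given 5 min before PAF; succinylcholine (1.2 mg/kg iv) then ventilation at 40 breaths/min, 4.0 cm³ stroke. Drug or vehicle iv 1 min before PAF 1 μg/kg iv. Tracheal pressure change averaged over four control and four treated animals, expressed as % inhibition; screen at 1 mg/kg.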

Cavia porcellus [3] = test: In vivo inhibition of the platelet activating factor-induced bronchoconstriction at dose 1.0 mg/kg administered intravenous in guinea pig; summary of the method: as §2
Cavia porcellus [4] = test: Dose that caused significant inhibition of the platelet activating factor-induced bronchoconstriction in guinea pig after peroral administration; conditions: po, read-out: ID50 (the source's name)
Summary of the method: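 Male Hartley guinea pigs (400–600 g), urethane-anesthetized (2 g/kg ip), jugular cannula, propranolol pretreatment, succinylcholine paralysis and ventilation. Compound or vehicle given orally 2 h before iv PAF challenge (1 μg/kg). Tracheal pressure rise averaged over four control and four dosed animals, giving % inhibition.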

Cavia porcellus [5] = test: In vivo inhibition of the platelet activating factor-induced bronchoconstriction after 6 hr at dose 50 mg/kg administered perorally in guinea pig; conditions: route oral; summary of the method: as §1

Structure (SMILES) | inhibition in vivo at 50 mg/kg (Cavia porcellus [1]) [%] | ED50 (Cavia porcellus [2]) [mg/kg] | inhibition in vivo at 1 mg/kg (Cavia porcellus [3]) [%] | ED50 (Cavia porcellus [4]) [mg/kg] | inhibition in vivo at 50 mg/kg (Cavia porcellus [5]) [%]
CCCCc1c(/C=C/C(=O)N[C@@H](C)CCCc2cccnc2)ccc2c(OC)cccc12 | 4 | 1 | 50 |  | 
CCCCCc1c(/C=C/C(=O)N[C@@H](CC)CCCc2cccnc2)n(C)c2cc(OC)ccc12 | 99 | 0.07 | 98 | 3 | 96
COc1ccc(-c2c(/C=C/C(=O)N[C@@H](C)CCCc3cccnc3)ccc3cc(OC)ccc23)cc1 | 79 | 0.18 | 92 | 12 | 55
CCCCC1=C(/C=C/C(=O)N[C@@H](C)CCCc2cccnc2)CCc2cc(OC)ccc21 | 50 | 0.46 | 94 | 50 | 
CCCCC/C(=C\C=C\C(=O)N[C@@H](C)CCCc1cccnc1)c1ccc(OC)cc1 | 100 | 0.05 | 99 | 4.1 | 71
CCCCCc1c(/C=C/C(=O)N[C@@H](C)CCCc2cccnc2)oc2cc(OC)ccc12 | 0 | 0.06 | 89 |  | 
CCCCCC1=C(/C=C/C(=O)N[C@@H](C)CCCc2cccnc2)Cc2cc(OC)ccc21 | 0 | 0.05 | 96 |  | 
CCCCCc1c(/C=C/C(=O)N[C@@H](C)CCCc2cccnc2)sc2cc(OC)ccc12 | 97 | 0.11 | 98 | 5.4 | 97
CCCCc1c(/C=C/C(=O)N[C@@H](C)CCCc2cccnc2)ccc2cc(OC)ccc12 | 92 | 0.45 | 95 | 4.2 | 71
CCCCc1c(/C=C/C(=O)N[C@@H](C)CCCc2cccnc2)ccc2ccc(OC)cc12 |  |  | 0 |  | 
COc1ccc(C2=C(/C=C/C(=O)N[C@@H](C)CCCc3cccnc3)CCc3cc(OC)ccc32)cc1 | 75 | 0.15 | 95 | 17 | 1
CCCCc1c(/C=C/C(=O)N[C@@H](C)CCCc2cccnc2)cc(OC)c2ccccc12 | 95 | 0.11 | 90 | 2.8 | 52
CCCCc1c(/C=C/C(=O)N[C@@H](C)CCCc2cccnc2)cc(OC)c2ccc(OC)cc12 | 16 | 0.44 | 80 |  | 
